Source: PubChem BioAssay
The list is not random: actives were taken first. Their share in the collection is about 11%.
Lmaj promast: Leishmania major promastigote growth inhibition | Leishmania major promastigotes, resazurin fluorescence viability | inhibition, % at 10 µM | actives 9% (n = 200,000);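 also: promastigotes grown with compound for 44 hours at 28 °C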
Diaphorase inh: counter-screen for diaphorase-based assays: diaphorase inhibitors and chemical oxidizers; diaphorase resazurin-to-resorufin fluorescence, NADH, 16 min; bacterial (C. kluyveri) enzyme, not human; inhibition, % at 20 µM; actives 0.69% (n = 190,000);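 active = primary screen inhibition at 20 µM above a set limit, cut at about 50% in these data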
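System: Diaphorase enzyme from Clostridium kluyveri | Amount: Enzyme working solution with 0.14 U/mL diaphorase | Benchmarks: No-NADH positive control and DMSO neutral control | Signal: Fluorescence of resorufin formed from resazurin, Ex 544/Em 590 nm | Schedule: 16-min room-temperature incubation before reading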
G6PDH counter: inhibits Leuconostoc G6PDH, flagging false hits in G6PDH-based assays; inhibition, % at 5 µM; AID 1020; Purified L. mesenteroides G6PDH, diaphorase/resazurin coupled fluorescence, 45 min; actives 0.12% (n = 200,000)
WT yeast gro inh: growth inhibition of WT yeast, mitochondrial fusion screen; mitochondrial fusion phenotypic screen, WT strain; inhibition, % at 10 µM; actives 2.1% (n = 190,000); AID 1362; in the data active = inhibition above about 58%; tested in S. cerevisiae
Diaph act CS: activates diaphorase or chemically reduces, flagging diaphorase assay artifacts. Diaphorase/resazurin coupled assay, resorufin fluorescence, 16 min; hits give high values; 1 = vehicle wells, 0 = NADH-free wells. activation factor at 20 µM. actives 0.005% (n = 190,000);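 active = diaphorase activity raised at least twofold by the compound at 20 µM; inactive = activation factor below 2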
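Assay system: Purified diaphorase enzyme from Clostridium kluyveri | Amount: Enzyme 0.07 U/mL final | Dosing: Compound 20 µM once, DMSO 1% | Timing: 16 min reaction at room temperature | Detection: Fluorescence, excitation 544 nm and emission 590 nm | Evaluation: Higher resorufin formation from activation or reduction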
Of the large screens only hits and unclear results are named; the others gave an inactive call. Rule as the data show it, unless noted: active = inhibition above about 50%; inactive = the rest.

CCOC(=O)C1=C(C)Nc2nc(SCC)nn2C1c1ccc(OC)cc1 (centres undefined)	none
Nc1c(-c2cccc([N+](=O)[O-])c2)nc2ccccn12	none
CCOc1cc(C(N)=O)cc(Cl)c1OCc1ccccc1	none
Cc1cc(C(=O)COC(=O)CC2Sc3ccccc3NC2=O)c(C)n1-c1cccc(C(F)(F)F)c1 (centres undefined)	Lmaj promast 97.0
CC(C)CCNC(=O)CCc1nnc(COc2ccccc2)o1	none
O=C(CNS(=O)(=O)c1c(Cl)cccc1Cl)OCC(=O)N1CCN(c2ccccc2)CC1	none
COc1ccc(CN2CCN(CC=C(C)C)C(CCO)C2)cc1Cn1cccn1 (centres undefined)	none
CCOC(=O)c1cnc2ccc(OCC)cc2c1N1CCN(c2ccccc2OC)CC1	WT yeast gro inh 79.1
COc1ccc(C(=O)NCCCc2nc3ccccc3n2Cc2ccccc2C)cc1OC	Lmaj promast 77
Cc1ccc(S(=O)(=O)N2CCCCC2)cc1NC(=O)C1CC(=O)N(Cc2ccccc2)C1 (centres undefined)	Lmaj promast 53
CCS(=O)(=O)C1=NN2C(=N)/C(=C\c3ccc(SCc4ccco4)o3)C(=O)N=C2S1	Diaphorase inh 57.0
O=C(Nc1ccc(Cl)cc1)N1CCC(c2nc(-c3ccccc3Cl)no2)CC1	WT yeast gro inh 64
CCSc1nc(C)cc(C)c1S(=O)(=O)c1ccccc1C	Lmaj promast 88
CCOC(=O)Nc1ccc2c(COC(=O)CNS(=O)(=O)c3cccc(Br)c3)cc(=O)oc2c1	none
Cc1cccc2c(N)c3c(nc12)CCCC3 (tested in a mixture with another compound)	Lmaj promast 67
CN(Cc1ccc(F)cc1)C(=O)c1ccc2c(c1)NC(=O)CS2	none
COc1ccc(S(=O)(=O)N2CCCC2C(=O)Nc2nc3c(s2)CCCC3)cc1 (centres undefined)	Lmaj promast 89.7
Cc1cc(=O)oc2cc(OCC(=O)NCc3ccccn3)ccc12	none
COc1ccccc1-n1c(=O)oc2ccc(Cl)cc2c1=O	WT yeast gro inh 76
COC(=O)C1=CN(Cc2cccs2)C=C(C(=O)OC)C1c1cccc(Cl)c1	none
Cc1ccc(NC(CC(=O)c2ccccc2)c2ccc(F)cc2)cc1 (centres undefined)	none
CC(/C=N/Nc1nc2ccccc2[nH]1)=C\c1ccccc1	WT yeast gro inh 89.6
COC(=O)c1cccc(Nc2ncnc3ccc(C)cc23)c1	Lmaj promast 51
CC(=O)Nc1nc(C)c(-c2csc(Nc3ccc(O)cc3)n2)s1	Lmaj promast 62.7
Cc1nc(N(C)Cc2ccccc2)c2nnn(Cc3ccccc3)c2n1	WT yeast gro inh 79.9
CCOc1ccc(NC(=O)CSc2nnc(-c3ccco3)n2C)cc1	WT yeast gro inh 95.3
CCOc1ccc(Oc2c(/C=N/NC(=O)COc3ccccc3OC)c(C)nn2-c2ccccc2)cc1	WT yeast gro inh 67
c1ccc(-c2cnn3c(-c4ccccc4)c(-c4ccccc4)nc3n2)cc1	none
CCC1=NN2C(=N)/C(=C\c3cccn3-c3ccc(C)cc3C)C(=O)N=C2S1	WT yeast gro inh 84
Cc1ccc(S(=O)(=O)N(c2cccc(C(F)(F)F)c2)C2C=CS(=O)(=O)C2)cc1 (centres undefined)	none
Cc1ccc(SCC(=O)Nc2cccc(C(=O)NC(C)(C)C)c2)cc1	Lmaj promast 95.1
COc1cc(C(=S)N2CCCCC2)ccc1OCC(=O)Nc1ccccc1Cl	Lmaj promast 66
COc1ccc(C(=O)Nc2ccc(Cl)c(S(=O)(=O)Nc3ccccc3OC)c2)cc1	none
CCn1c(=O)cc(SCC(=O)N2CCN(c3ccccc3F)CC2)c2ccccc21	Lmaj promast 53
Cc1ccc(S(=O)(=O)c2nc(Nc3ccccc3)sc2Cl)cc1	WT yeast gro inh 79
CN1CCN(C(=O)c2ccc(CSc3ccc(Cl)cc3)cc2)CC1	Lmaj promast 100.3
CCOc1ccc(NC(=S)N(CCCN2CCOCC2)Cc2cn(C)c3ccccc23)cc1	Lmaj promast 59.8
Fc1ccc(-n2ncc3c(SCc4cccnc4)ncnc32)cc1	none
C(=N\n1cnnc1)/c1cccc(OCCOc2ccccc2)c1	none
COc1cc(/C=C2\SC(=Nc3ccccc3)N(CCc3c[nH]c4ccccc34)C2=O)ccc1OC(C)C(=O)O (centres undefined)	none
CC(=O)c1cccc(NC(=O)C(=O)c2cn(CC(=O)N3CCCCC3)c3ccccc23)c1	none
CCOC(=O)C1CCCN(C(=O)c2cnn3c(C(F)(F)F)cc(-c4ccccc4)nc23)C1 (centres undefined)	Lmaj promast 52
CCCCOc1ccc(Cl)cc1CSc1nnc(CC)n1N	Lmaj promast 87.9
COc1ccc(OC)c(S(=O)(=O)Nc2cc(OC)c(Cl)cc2OC)c1	Lmaj promast 62
Cc1ccc2cccc(OCC(=O)Nc3ccc4c(c3)OCO4)c2n1	none
COCCN(C(=S)Nc1cccc(OC)c1)C(C)c1cccs1 (centres undefined)	none
CCC(=O)NC(=S)Nc1ccc(NC(=O)CC)cc1	none
CCOC(=O)C1=NN(N=O)C2(CC(=O)N(c3cc(C)cc(C)c3)C2=O)C1 (centres undefined)	none
C=CCNC(=O)/C(C#N)=C/c1cc(Br)ccc1OC	none
CCn1c(O)c(C2=c3ccccc3=NC2=O)c2cc(Br)ccc21	Lmaj promast 100, WT yeast gro inh 72
CCN1CCN(C(=S)c2ccc(OC)cc2)CC1	Lmaj promast 100
Oc1ccc2ccccc2c1C=Nc1ccc(Cl)cn1	Diaphorase inh 61.5, G6PDH counter 57.7
O=C1NCCCc2c1oc1ccc(O)cc21	none
CCc1ccc(N(CC(=O)Nc2ccccc2C(=O)N2CCOCC2)S(C)(=O)=O)cc1	Lmaj promast 50.9
CC1CC(C)(C)Nc2ccc(N=O)cc21 (centres undefined)	Lmaj promast 100.5, WT yeast gro inh 74.8
CCOC(=O)c1cnc2c(C)cccc2c1NCc1ccco1	Lmaj promast 56
CC(O)CNCCOc1ccccc1-c1ccccc1 (centres undefined)	none
CCOC(=O)N1CCN(CCC(=O)c2ccc(Cl)cc2)CC1	Lmaj promast 94.5
Cc1cccc(C(=O)NC2CCN(S(=O)(=O)c3ccccc3)CC2)c1	none
CC(=O)Nc1ccc(OCC(O)CN2CCN(Cc3ccccc3)CC2)cc1 (centres undefined)	none
O=C(CSc1ccc(Cl)cc1)NCc1ccncc1	none
Cc1ccc(NC(=O)c2ccc([N+](=O)[O-])o2)cc1C	Lmaj promast 100
CC(C)CCn1c(N2CCN(Cc3ccccc3)CC2)nc2c1c(=O)[nH]c(=O)n2C	none (no result: WT yeast gro inh)
Cn1c(=O)c2cc(S(=O)(=O)NC(C(=O)N3CCCCCC3)c3ccccc3)ccc2n(C)c1=O (centres undefined)	none
Cc1ccc(C(=O)N2CCN(c3ccccc3)CC2)cc1S(=O)(=O)N1CCCC1	none
O=C(O)c1cc(-c2ccc(/C=N/Nc3ccc(Cl)cc3)o2)ccc1Cl	WT yeast gro inh 62
COc1ccc(C2C3=C(CC(C)(C)CC3=O)Oc3ncn(Cc4ccccc4)c(=N)c32)cc1 (centres undefined)	Lmaj promast 63, WT yeast gro inh 97
CS(=O)(=O)c1ccc(Sc2nc3ccccc3s2)c([N+](=O)[O-])c1	Lmaj promast 80
